Assay results reported in ChEMBL document CHEMBL2034857, “Discovery of the macrocycle (9E)-15-(2-(pyrrolidin-1-yl)ethoxy)-7,12,25-trioxa-19,21,24-triaza-tetracyclo[18.3.1.1(2,5).1(14,18)]hexacosa-1(24),2,4,9,14(26),15,17,20,22-nonaene (SB1578), a potent inhibitor of janus kinase 2/fms-like tyrosine kinase-3 (JAK2/FLT3) for the treatment of rheumatoid …” (J Med Chem, 2012).

Columns and labels:
[1] = Antiproliferative activity against human SET2 cells expressing JAK2 V617F mutan; format: functional, cell-based; settings: SET-2
[2] = Cmax in BALB/c nude mouse at 50 mg/kg, po; format: ADME, organism-based; set-up: dose 50 mg/kg, route oral; settings: in vivo
Summary of the method: (§1)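 Single oral gavage at 50 (mouse, rat), 5 (dog) or 20 (monkey) mg/kg; rodents and monkeys received suspensions in 0.5% methylcellulose/0.1% Tween 80, dogs gelatin capsules. Serial blood taken 0–24 h into K3EDTA, plasma stored at −70 °C. Parameters estimated by noncompartmental analysis, n = 3 per species (mouse values from mean concentration–time data, 3 mice per time point).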

[3] = target: Cytochrome P450 2C19 (Homo sapiens, UniProt P33261); assay: Inhibition of CYP2C19 in human liver microsomes using omeprazole as substrate by LC-MS/MS analysis; format: ADME, Microsome
[4] = Plasma protein binding in mouse at 1000 ng/mL by equilibrium dialysis; format: ADME, cell-free; settings: read-out: PPB (converted)
Summary of the method: (§2)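 Equilibrium dialysis of plasma (mouse, rat, dog, monkey, human) spiked to 1000 ng/mL final against PBS, 4 h at 37 °C; buffer side extracted with MTBE in triplicate and analyzed by LC-MS/MS.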

[5] = Half life in mouse liver microsomes at 5 uM; format: ADME, Microsome
Summary of the method: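 Compound at 5 μM with human, mouse or dog microsomes at 0.87 mg/mL, or rat and monkey microsomes at 1 mg/mL, in 50 mM potassium phosphate pH 7.4 with NADPH regenerating system at 37 °C.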

[6] = Plasma protein binding in monkey at 1000 ng/mL by equilibrium dialysis; format: ADME, cell-free, Macaca mulatta; settings: rhesus monkey, read-out: PPB (converted); summary of the method: as §2
[7] = Plasma protein binding in human at 1000 ng/mL by equilibrium dialysis; format: ADME, cell-free; settings: read-out: PPB; summary of the method: as §2
[8] = target: T1, Cytochrome P450 3A4 (Homo sapiens, UniProt P08684); assay: Inhibition of CYP3A4 in human liver microsomes using testosterone as substrate by LC-MS/MS analysis; format: ADME, Microsome
[9] = Plasma protein binding in dog at 1000 ng/mL by equilibrium dialysis; format: ADME, cell-free, Canis lupus familiaris; settings: read-out: PPB (converted); summary of the method: as §2
[10] = target: Tyrosine-protein kinase JAK2 (Homo sapiens, UniProt O60674); assay: Inhibition of recombinant JAK2 using poly(Glu,Ala,Tyr) as substrate after 2 hrs by luminometric assay
[11] = Tmax in BALB/c nude mouse at 50 mg/kg, po; format: ADME, organism-based; set-up: dose 50 mg/kg, route oral; settings: in vivo
Summary of the method: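 Single oral dose by gavage as suspension in 0.5% methylcellulose/0.1% Tween 80 (mouse, rat, monkey) or in gelatin capsules (dog). Serial blood samples taken from 0 to 24 h into K3EDTA tubes; plasma stored at −70 °C until analysis. Parameters derived by noncompartmental methods. Rat, dog and monkey n = 3; mouse values estimated from mean concentration-time data, n = 3 mice per time point.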

[12] = target: T2, Cytochrome P450 1A2 (Homo sapiens, UniProt P05177); assay: Induction of CYP1A2 in human liver microsomes; format: ADME, Microsome
T2 sequence (P05177 whole entry): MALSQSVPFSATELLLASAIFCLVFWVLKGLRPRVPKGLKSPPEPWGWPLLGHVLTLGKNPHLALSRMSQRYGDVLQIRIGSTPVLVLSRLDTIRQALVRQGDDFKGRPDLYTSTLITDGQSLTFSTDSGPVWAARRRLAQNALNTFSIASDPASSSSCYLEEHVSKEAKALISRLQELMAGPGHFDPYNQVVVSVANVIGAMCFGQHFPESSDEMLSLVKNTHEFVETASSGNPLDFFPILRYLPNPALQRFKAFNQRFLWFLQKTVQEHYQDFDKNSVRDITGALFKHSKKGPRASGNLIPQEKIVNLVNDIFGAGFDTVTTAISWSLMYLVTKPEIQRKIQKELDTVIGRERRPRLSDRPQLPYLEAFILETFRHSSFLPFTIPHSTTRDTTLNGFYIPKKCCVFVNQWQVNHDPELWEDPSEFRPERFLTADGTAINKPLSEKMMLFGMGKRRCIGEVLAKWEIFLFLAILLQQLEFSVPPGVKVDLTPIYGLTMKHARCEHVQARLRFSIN

[13] = test system: HL-60; assay: Antiproliferative activity against human HL60 cells expressing FLT3 after 48 hrs by luciferase reporter gene assay; format: functional; settings: HL-60, 48 h
[14] = Oral bioavailability in BALB/c nude mouse at 50 mg/kg; format: ADME, organism-based; settings: in vivo; summary of the method: as §1
[15] = Cmax in rhesus monkey at 20 mg/kg, po; format: ADME, organism-based, Macaca mulatta; set-up: dose 20 mg/kg, route oral; settings: in vivo; summary of the method: as §1
[16] = target: T1, Cytochrome P450 3A4; assay: Inhibition of CYP3A4 in human liver microsomes using testosterone as substrate by fluorescence detection assay; format: ADME, Microsome
Summary of the method: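 Human liver microsomes at 0.25 mg/mL for CYP3A4, incubated with test compound at 0.001, 0.01, 0.1, 1.0, 5, 10 and 25 μM. IC50 is the concentration giving 50% inhibition, calculated from the decrease in metabolite formation relative to vehicle control.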

[17] = target: Macrophage colony-stimulating factor 1 receptor (Homo sapiens, UniProt P07333); assay: Inhibition of c-fms
[18] = Oral bioavailability in beagle dog at 5 mg/kg; format: ADME, organism-based, Canis lupus familiaris; settings: in vivo; summary of the method: as §1
[19] = target: T3, Receptor-type tyrosine-protein kinase FLT3 (Homo sapiens, UniProt P36888); assay: Inhibition of recombinant FLT3 using poly(Glu,Tyr) as substrate after 2 hrs by luminometric assay
T3 sequence (P36888 whole entry): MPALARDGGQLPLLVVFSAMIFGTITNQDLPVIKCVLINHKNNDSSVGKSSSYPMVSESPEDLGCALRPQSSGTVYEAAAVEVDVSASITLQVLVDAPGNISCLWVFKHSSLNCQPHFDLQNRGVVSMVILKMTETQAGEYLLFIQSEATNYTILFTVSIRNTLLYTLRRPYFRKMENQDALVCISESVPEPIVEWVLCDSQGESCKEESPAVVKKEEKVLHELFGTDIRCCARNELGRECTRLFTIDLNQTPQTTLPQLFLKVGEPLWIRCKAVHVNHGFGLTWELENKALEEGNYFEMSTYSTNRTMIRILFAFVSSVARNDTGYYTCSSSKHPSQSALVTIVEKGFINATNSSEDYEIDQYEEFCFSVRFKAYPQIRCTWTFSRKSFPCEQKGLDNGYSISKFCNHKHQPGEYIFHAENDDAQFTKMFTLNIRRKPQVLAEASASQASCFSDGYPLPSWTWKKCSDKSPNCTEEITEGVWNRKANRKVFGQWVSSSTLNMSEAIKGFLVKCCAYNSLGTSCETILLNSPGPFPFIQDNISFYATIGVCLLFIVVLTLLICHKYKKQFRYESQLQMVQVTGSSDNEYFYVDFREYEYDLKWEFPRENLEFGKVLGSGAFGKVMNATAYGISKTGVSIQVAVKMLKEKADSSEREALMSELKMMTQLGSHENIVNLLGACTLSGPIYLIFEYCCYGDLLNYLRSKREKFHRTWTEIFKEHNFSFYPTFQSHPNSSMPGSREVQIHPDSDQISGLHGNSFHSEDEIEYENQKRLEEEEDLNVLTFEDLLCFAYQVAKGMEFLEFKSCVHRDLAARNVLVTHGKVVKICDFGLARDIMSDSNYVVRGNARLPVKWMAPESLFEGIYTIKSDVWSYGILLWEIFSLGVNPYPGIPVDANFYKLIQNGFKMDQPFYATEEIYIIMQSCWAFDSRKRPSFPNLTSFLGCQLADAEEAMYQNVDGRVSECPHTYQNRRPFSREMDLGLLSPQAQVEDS

T1 sequence (P08684 whole entry): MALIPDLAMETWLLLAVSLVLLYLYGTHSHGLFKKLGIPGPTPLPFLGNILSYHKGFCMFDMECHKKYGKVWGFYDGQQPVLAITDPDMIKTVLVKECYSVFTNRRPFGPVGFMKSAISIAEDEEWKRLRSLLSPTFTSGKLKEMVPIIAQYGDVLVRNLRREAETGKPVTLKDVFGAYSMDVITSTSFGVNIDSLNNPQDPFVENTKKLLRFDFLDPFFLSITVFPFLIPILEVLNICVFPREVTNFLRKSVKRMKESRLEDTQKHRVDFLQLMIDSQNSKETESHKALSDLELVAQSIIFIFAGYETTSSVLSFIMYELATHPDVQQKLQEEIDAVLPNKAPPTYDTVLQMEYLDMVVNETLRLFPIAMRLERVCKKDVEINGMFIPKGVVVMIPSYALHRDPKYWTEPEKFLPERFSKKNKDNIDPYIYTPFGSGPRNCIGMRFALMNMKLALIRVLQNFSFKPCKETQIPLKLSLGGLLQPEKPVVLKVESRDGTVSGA
Sequence of Tyrosine-protein kinase JAK2 (O60674 whole entry): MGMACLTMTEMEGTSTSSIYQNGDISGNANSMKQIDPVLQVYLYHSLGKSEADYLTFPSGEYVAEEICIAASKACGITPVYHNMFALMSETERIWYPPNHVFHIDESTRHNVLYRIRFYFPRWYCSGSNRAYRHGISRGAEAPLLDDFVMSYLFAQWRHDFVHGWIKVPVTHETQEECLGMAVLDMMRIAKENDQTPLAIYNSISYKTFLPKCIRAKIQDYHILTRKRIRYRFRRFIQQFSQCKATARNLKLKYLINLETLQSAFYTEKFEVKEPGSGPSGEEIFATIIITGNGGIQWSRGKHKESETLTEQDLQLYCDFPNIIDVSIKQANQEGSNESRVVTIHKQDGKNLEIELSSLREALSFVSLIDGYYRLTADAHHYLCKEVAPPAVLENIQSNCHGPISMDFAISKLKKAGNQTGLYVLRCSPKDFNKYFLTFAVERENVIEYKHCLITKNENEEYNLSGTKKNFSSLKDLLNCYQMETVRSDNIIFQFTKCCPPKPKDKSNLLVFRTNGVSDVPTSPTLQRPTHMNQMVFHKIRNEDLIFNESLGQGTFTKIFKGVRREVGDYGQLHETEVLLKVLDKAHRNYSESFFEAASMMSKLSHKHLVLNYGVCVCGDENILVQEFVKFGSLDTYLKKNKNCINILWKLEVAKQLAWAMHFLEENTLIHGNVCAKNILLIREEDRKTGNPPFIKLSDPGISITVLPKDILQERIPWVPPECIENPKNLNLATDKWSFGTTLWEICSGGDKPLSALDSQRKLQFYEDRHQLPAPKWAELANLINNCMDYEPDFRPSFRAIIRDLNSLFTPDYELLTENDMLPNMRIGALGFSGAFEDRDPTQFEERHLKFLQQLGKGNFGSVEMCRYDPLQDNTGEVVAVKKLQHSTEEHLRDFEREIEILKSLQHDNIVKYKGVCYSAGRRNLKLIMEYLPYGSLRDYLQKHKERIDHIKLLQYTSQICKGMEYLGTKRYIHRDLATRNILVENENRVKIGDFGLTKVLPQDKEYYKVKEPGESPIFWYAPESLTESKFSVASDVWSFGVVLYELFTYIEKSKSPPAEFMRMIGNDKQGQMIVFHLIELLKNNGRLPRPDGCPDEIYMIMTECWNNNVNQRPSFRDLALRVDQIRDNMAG
Sequence of Macrophage colony-stimulating factor 1 receptor (P07333 whole entry): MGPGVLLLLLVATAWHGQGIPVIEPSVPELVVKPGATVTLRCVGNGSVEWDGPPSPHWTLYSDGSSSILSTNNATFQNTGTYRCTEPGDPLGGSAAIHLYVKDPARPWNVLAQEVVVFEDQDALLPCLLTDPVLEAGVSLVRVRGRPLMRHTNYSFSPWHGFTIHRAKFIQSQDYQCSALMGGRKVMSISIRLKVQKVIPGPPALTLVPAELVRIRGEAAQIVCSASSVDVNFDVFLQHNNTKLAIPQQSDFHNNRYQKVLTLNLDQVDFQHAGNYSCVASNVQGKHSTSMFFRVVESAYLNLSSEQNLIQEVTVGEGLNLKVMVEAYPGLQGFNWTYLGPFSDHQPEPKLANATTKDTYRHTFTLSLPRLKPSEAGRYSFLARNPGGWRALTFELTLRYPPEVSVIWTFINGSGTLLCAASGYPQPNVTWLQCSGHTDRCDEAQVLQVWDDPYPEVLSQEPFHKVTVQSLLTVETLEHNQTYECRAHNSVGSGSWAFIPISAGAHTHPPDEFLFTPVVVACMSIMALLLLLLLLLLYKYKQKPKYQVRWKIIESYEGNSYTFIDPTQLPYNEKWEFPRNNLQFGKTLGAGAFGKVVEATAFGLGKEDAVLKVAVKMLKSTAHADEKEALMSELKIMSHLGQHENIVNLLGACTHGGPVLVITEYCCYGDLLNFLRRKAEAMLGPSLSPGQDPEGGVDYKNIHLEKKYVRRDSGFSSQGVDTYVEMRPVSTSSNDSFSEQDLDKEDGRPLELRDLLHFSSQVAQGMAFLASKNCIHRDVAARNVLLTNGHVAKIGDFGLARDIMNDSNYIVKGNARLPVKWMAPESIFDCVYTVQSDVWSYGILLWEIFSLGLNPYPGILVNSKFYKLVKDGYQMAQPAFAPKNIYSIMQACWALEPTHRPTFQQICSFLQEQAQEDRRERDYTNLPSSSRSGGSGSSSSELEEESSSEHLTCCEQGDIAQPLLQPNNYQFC
Sequence of Cytochrome P450 2C19 (P33261 whole entry): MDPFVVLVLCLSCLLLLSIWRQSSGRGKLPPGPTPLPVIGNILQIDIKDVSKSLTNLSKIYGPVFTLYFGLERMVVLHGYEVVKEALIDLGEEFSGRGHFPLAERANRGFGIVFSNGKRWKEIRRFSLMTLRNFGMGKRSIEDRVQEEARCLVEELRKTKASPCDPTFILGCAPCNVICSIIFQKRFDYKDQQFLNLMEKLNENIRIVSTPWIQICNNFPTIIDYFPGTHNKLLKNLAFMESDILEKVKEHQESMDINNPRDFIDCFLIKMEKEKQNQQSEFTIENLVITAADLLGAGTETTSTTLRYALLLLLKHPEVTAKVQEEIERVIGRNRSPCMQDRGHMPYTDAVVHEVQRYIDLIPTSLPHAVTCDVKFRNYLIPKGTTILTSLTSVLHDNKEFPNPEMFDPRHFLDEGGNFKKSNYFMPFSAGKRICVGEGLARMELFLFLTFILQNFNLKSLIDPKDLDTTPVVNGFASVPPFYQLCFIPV

In the case of `C1=C2COC/C=C/COCc3cc(ccc3OCCN3CCCC3)Nc3nccc(n3)C(=C1)O2` (mixture of isomers) [CT-1578], the IC50 [1] is reported as 246 nM, the Cmax [2] is reported as 1230 ng/mL and the IC50 [3] is reported as 1400 nM. For the same molecule, the fraction unbound at 1000 ng/mL [4] was 0.127, the half-life at 5 µM [5] was > 60 min and the fraction unbound at 1000 ng/mL [6] was 0.013. For the same molecule, the fraction unbound at 1000 ng/mL [7] was 0.01, the IC50 [8] was > 10 µM and the fraction unbound at 1000 ng/mL [9] was 0.127. The IC50 [10] was 46 nM, the Tmax [11] was 30 min and the Activity [12] was “Not Active”. The GI50 [13] was 850 nM, the bioavailability [14] was 34% and the Cmax [15] was 1980 ng/mL. For the same molecule, the IC50 [16] was > 10 µM, the IC50 [17] was 69 nM and the bioavailability [18] was 6%. The IC50 [19] was 60 nM.
